Bioassay records: PubChem, Johns Hopkins Ion Channel Center
Compounds with a hit are over-represented: about 3.5% of the library has one in this group of screens.
RGS4 pot = RGS4 potentiators or activators, primary screen, cell-based, HEK293 M3R inducible RGS4, calcium flux; actives 0.92% (n = 310,000); AID 463111, 2010; carbachol calcium flux Fluo4; hits give low values; B-score at 10 µM;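 active means B-score of the integrated calcium signal more than 4 SD below the library mean, with starting fluorescence not abnormally high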;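 further: negative B-score means reduced calcium response which marks RGS4 activation or potentiation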
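Assay system: HEK293 FlpIn-TREx cells, stable M3R, doxycycline-inducible RGS4 / Probe or stimulus: carbachol, ECmax concentration / Times: overnight RGS4 induction, 30 min dye load 37 °C, 20 min compound RT / Signal: kinetic calcium fluorescence imaging with Fluo4-AM dye, 2 µM / Measure: Agonist-evoked peak-minus-minimum fluorescence over baseline, integrated ratio, B score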
MrgX1 antag = antagonists of human MrgX1 receptor, primary screen, HEK293 cells, Fluo-4 calcium flux. Mas-related G-protein coupled receptor member X1 (Homo sapiens), Q96LB2. BAM8-22 antagonism; hits give low values. B-score at 10 µM. actives 1.3% (n = 310,000). AID 588676, 2011;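 active means calcium-response B-score plate-corrected more than 3 library SD below zero, starting fluorescence within 5 deviations, no agonist response on first addition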;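 further: peak minus trough fluorescence over baseline after final BAM8-22 challenge near maximal dose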
Target sequence (Q96LB2 whole entry, looked up): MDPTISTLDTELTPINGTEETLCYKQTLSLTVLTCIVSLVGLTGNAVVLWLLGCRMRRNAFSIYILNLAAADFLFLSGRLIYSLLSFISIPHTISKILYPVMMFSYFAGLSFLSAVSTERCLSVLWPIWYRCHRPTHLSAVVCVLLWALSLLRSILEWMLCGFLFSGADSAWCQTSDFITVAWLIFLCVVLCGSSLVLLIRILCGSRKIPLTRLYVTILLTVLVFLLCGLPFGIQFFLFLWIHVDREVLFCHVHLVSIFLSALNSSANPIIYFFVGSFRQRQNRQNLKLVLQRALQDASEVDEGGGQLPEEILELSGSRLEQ
MrgX1 ag = agonists of human MrgX1 receptor, primary screen, HEK293 cells, Fluo-4 calcium flux. AID 588627, 2011. Mas-related G-protein coupled receptor member X1 (Homo sapiens), Q96LB2. Fluo-4 calcium fluorescence, agonist mode; hits give high values. actives 0.44% (n = 310,000). B-score at 10 µM;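 active means calcium response B-score plate-corrected fluorescence ratio at least 3 library SD, with starting fluorescence B-score inside 5 SD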
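Material: HEK293 cells stably expressing human MrgX1 receptor | Quantity: 15,000 cells per well | Times: Cells plated overnight, dye loaded 0.5 h 37 °C, 0.5 h room temperature | Measured by: Kinetic Fluo-4 NW fluorescence of intracellular calcium | Control set: Positive and negative controls per plate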
RGS4 inh = RGS4 inhibitors, primary screen, cell-based, HEK293 M3R inducible RGS4, calcium flux; Regulator of G-protein signaling 4 (Homo sapiens), P49798; Fluo-4 calcium flux; hits give high values; triggered by carbachol at its EC20; B-score at 10 µM; actives 0.45% (n = 310,000); AID 463165, 2010;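 active means B-score, a plate-corrected calcium signal, over three deviations above library mean, with baseline fluorescence within five deviations of library mean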;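 further: RGS4 expression induced by doxycycline in cells with stable M3 receptor; B-score is computed from the integrated fluorescence ratio over baseline after carbachol; higher B-score means a larger calcium signal and so more RGS4 inhibition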
Target sequence (P49798 whole entry, looked up): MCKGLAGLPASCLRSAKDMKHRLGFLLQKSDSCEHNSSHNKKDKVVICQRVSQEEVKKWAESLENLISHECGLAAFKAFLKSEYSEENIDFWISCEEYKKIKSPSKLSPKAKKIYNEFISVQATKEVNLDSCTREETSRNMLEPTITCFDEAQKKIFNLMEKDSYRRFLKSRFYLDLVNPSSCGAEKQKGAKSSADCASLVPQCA
MrgX1 PAM = positive allosteric modulators of MrgX1, primary screen, HEK293 cells, Fluo-4 calcium flux; Mas-related G-protein coupled receptor member X1 (Homo sapiens), Q96LB2; FDSS; hits give high values; B-score at 10 µM; actives 0.63% (n = 310,000); AID 588675, 2011;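 active means plate-corrected calcium response at least 3 library SD above typical, normal starting fluorescence, not activating the receptor alone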;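 further: compound read alongside a low EC10 to EC30 dose of BAM8-22 agonist; peak minus trough fluorescence over baseline measured at the second addition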
RGS4 block valid = enhanced carbachol calcium response, M3R/RGS4 cells, RGS4 inhibitor project, cell-based, validation screen, HEK293 M3R/RGS4, calcium flux | shares compounds with RGS4 inh | carbachol calcium Fluo-4 fluorescence; carbachol added at its EC20; 0 = buffer wells, 100 = carbachol control | calcium response, % at 10 µM | actives 65% (n = 1,700);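 active means duplicate-averaged calcium response above the buffer-only control mean plus 5 SD of those controls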;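 further: integrated fluorescence ratio F max minus min over baseline F0; higher response in RGS4-induced cells means RGS4 inhibition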
M3R Ca ctr = carbachol calcium response in non-induced M3R cells, confirmation, counter-screen for RGS4 inhibitor project, cell-based, HEK293 M3R | shares compounds with RGS4 inh | carbachol calcium Fluo-4; submaximal (EC20) carbachol stimulus; buffer wells 0%, carbachol control wells 100% | activity (percent), % at 10 µM | actives 20% (n = 1,900) | AID 493000, 2010; call rule not given here;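 further: RGS4 induction absent so cells express M3R without RGS4; higher means more calcium signal and flags a non-specific hit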
RGS4 inh ctr2 = signal in non-induced cells without carbachol, RGS4 inhibitor counter-screen | shares compounds with RGS4 inh | HEK293 M3R/RGS4 non-induced, Fluo-4 calcium, no carbachol; normalised: buffer wells 0%, carbachol wells 100% | calcium response (agonist-mode artifact), % at 10 µM | actives 22% (n = 1,900) | AID 493001;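 active means duplicate-averaged calcium rise in uninduced cells above buffer wells' mean plus 5 SD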
Large screens that a line does not name were inactive (follow-up assays come after a bar, where shown).

O=C1NC[C@@H](Cc2cccc3ccccc23)N(CCC23CC4CC(CC(C4)C2)C3)C1=O	RGS4 inh 4.8 | RGS4 block valid 12% | M3R Ca ctr 32% | RGS4 inh ctr2 inactive
Cc1ccc(C(=O)/C=C\C(=O)c2ccc(C)cc2)cc1	none | RGS4 block valid inactive | M3R Ca ctr inactive | RGS4 inh ctr2 inactive
O=C(/C=C/c1ccc([N+](=O)[O-])cc1)c1cccnc1	RGS4 inh 18 | RGS4 block valid 39% | M3R Ca ctr 52% | RGS4 inh ctr2 inactive
COc1cc(C(C(=O)NC2CCCCC2)N(C(=O)Cc2c[nH]c3ccccc23)c2ccccc2C)cc(OC)c1OC (stereo unspecified)	RGS4 inh 4.9 | RGS4 block valid 7.5% | M3R Ca ctr inactive | RGS4 inh ctr2 inactive
CCn1c2ccccc2c2cc(NC(=O)CSc3nnc(-c4cccc(OC)c4)n3N)ccc21	none | M3R Ca ctr inactive | RGS4 inh ctr2 inactive
COc1ccc(-c2c(=O)n(OC)c3ccccc3[n+]2[O-])cc1OC	RGS4 inh 7.2 | RGS4 block valid inactive | M3R Ca ctr inactive | RGS4 inh ctr2 inactive
NC(=O)N/N=C/c1c(Sc2nnnn2-c2ccccc2)nc2ccccn2c1=O	RGS4 inh 12 | RGS4 block valid 11% | M3R Ca ctr inactive | RGS4 inh ctr2 inactive
CCOC(=O)CC1C(=O)NCCN1S(=O)(=O)c1ccc(F)cc1 (stereo unspecified)	none
C/C(=N\Nc1nc(N2CCCCC2)nc(N2CCOCC2)n1)c1ccccc1O	none
Cc1ccccc1NC(=O)C(=Cc1ccc(C(=O)O)cc1)C(=O)Nc1ccccc1C	RGS4 inh 10 (no result: MrgX1 antag, MrgX1 ag, MrgX1 PAM) | RGS4 block valid 53% | M3R Ca ctr inactive | RGS4 inh ctr2 inactive
COc1cc(/C=C/[N+](=O)[O-])ccc1OCc1cccc(C(=O)O)c1	RGS4 inh 72 (no result: MrgX1 antag, MrgX1 ag, MrgX1 PAM) | RGS4 block valid 174% | M3R Ca ctr 57% | RGS4 inh ctr2 8.0%
O=C1/C(=C/c2ccc(O)c(O)c2)SC(=S)N1Nc1ccccc1	none (no result: MrgX1 antag, MrgX1 ag, MrgX1 PAM)
CC1=NN(c2ccccc2)C(=O)/C1=C/c1ccc(Cl)cc1	none
CCOCCCNC(=O)CN1C(=O)COc2ccc(S(=O)(=O)N3CC(C)CC(C)C3)cc21 (stereo unspecified)	none
O=C(COC(=O)c1cc(=O)[nH]c2ccccc12)Nc1nc(-c2ccccc2)cs1	none
Cc1c(C(=O)NNS(=O)(=O)c2ccccc2Cl)sc(=S)n1C	none
O=C1/C(=C\c2cccnc2)Sc2ccccc21	RGS4 inh 5.1 | RGS4 block valid 32% | M3R Ca ctr 36% | RGS4 inh ctr2 39%
CN(C)CCCNC(=O)/C(=C\c1ccc(-c2ccc(Br)cc2)o1)NC(=O)c1ccccc1	none
CC(=C/C(=O)O)/C=C/c1ccco1	RGS4 inh 5.4 | RGS4 block valid 7.0% | M3R Ca ctr inactive | RGS4 inh ctr2 inactive
COC(=O)/C=c1\sc2ncnn2c1=O	RGS4 inh 11 | RGS4 block valid inactive | M3R Ca ctr inactive | RGS4 inh ctr2 inactive
COc1cc(/C=C2\C(=N)N3N=C(S(=O)(=O)CC(C)C)SC3=NC2=O)ccc1OC(=O)c1ccco1	none
O=C(Nc1ccccc1F)N1CCC(NC(=O)C23CC4CC(CC(C4)C2)C3)CC1	none
Cc1ccc([N+](=O)[O-])cc1NC(=O)C(C)NS(=O)(=O)c1ccc(F)cc1 (stereo unspecified)	none
C=CCOc1ccc2c(c1)C(=NO)c1cc(OCC=C)ccc1-2	RGS4 inh 5.6 | RGS4 block valid 9.5% | M3R Ca ctr inactive | RGS4 inh ctr2 inactive
Cn1c(N)c(C(=O)COC(=O)C2CC(=O)N(Cc3ccccc3)C2)c(=O)n(C)c1=O (stereo unspecified)	none
c1ccc2nc3ccccc3nc2c1	none
COc1ccc(S(=O)(=O)N2CCCCC2)cc1NC(=O)c1ccc2ccccc2n1	none
C/C(=N\N=C1\NC(=O)C(CC(=O)NCc2ccccc2)S1)C(C)C (stereo unspecified)	none
COc1cccc(C(=O)NNC(=O)c2ccc3ccccc3c2O)c1	none
Cc1[nH]n(-c2ncc(-c3ccc(Cl)cc3)s2)c(=O)c1C(c1ccc(Cl)cc1)C(C#N)C#N (stereo unspecified)	RGS4 inh 18 | RGS4 block valid 30% | M3R Ca ctr inactive | RGS4 inh ctr2 48%
CC(C)(Oc1ccc(Cl)cc1)C(=O)N/N=C/c1cn[nH]c1-c1ccccc1	RGS4 inh 5 | RGS4 block valid 26% | M3R Ca ctr inactive | RGS4 inh ctr2 inactive
COc1ccccc1N=c1oc2cc(O)ccc2cc1C(N)=O	none
COCCNC(=S)N(CCc1c(C)[nH]c2ccc(Cl)cc12)Cc1cccs1	RGS4 inh 5 | RGS4 block valid 6.0% | M3R Ca ctr inactive | RGS4 inh ctr2 inactive
CC/C(O)=C1\C(=O)CCCC1=NCc1nc2ccccc2[nH]1	none
COc1ccc(/C=C/C(=O)c2ccc([N+](=O)[O-])o2)cc1	RGS4 inh 11 | RGS4 block valid 25% | M3R Ca ctr 32% | RGS4 inh ctr2 inactive
CCCCCCSc1ccc([C@H]2N[C@@](C)(C(=O)OC)[C@H]3C(=O)N(CC)C(=O)[C@@H]23)cc1	none
COc1ccccc1NC(=O)c1cc2ccc(O)cc2o/c1=N\O	none | RGS4 block valid inactive | M3R Ca ctr inactive | RGS4 inh ctr2 inactive
COc1ccc(N=N/C(=C\O)C(=O)c2cccs2)cc1	none
CCOC(=O)[C@@H]1[C@H]2COc3ccccc3[C@H]2N2C(=O)N(c3ccc(Cl)cc3)C(=O)[C@@]12C	RGS4 inh 6 | RGS4 block valid 16% | M3R Ca ctr inactive | RGS4 inh ctr2 inactive
COCCN(C(=O)CSc1nnc(-c2cccs2)n1N)c1c(N)n(Cc2ccccc2)c(=O)[nH]c1=O	none
COc1cccc(-c2nnc(SCC(=O)Nc3cc(C)ccc3OC)n2N)c1	none
